Results taken from ChEMBL document CHEMBL1130078, “Discovery of an orally active series of isoxazoline glycoprotein IIb/IIIa antagonists” (J Med Chem, 1997).

Experiments:
[1] = target: T1, Integrin alpha-IIb/beta-3 (Homo sapiens, UniProt P05106+P08514); assay: In vitro inhibition of ADP-induced platelet aggregation in human platelet rich plasma (hPRP); format: functional, cell-free
Canis familiaris [2] = assay: Inhibition of platelet aggregation for 12 hr after oral dose of 0.3-0.4 mg/kg to dog; format: functional, Canis lupus familiaris
Summary of the method: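 Dogs dosed orally at 0.1–0.4 mg/kg; ex vivo ADP (100 μM)-induced platelet aggregation followed over time up to 12 h, n = 4.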

Rhesus monkey [3] = assay: Inhibition of ex vivo aggregation in 2 hr after oral dose of 0.3 mg/kg to rhesus monkey; format: functional, Cercopithecidae; settings: Macaca mulatta
Summary of the method: (§1)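 Rhesus monkeys of either sex, 8–15 years, 6–10 kg, at least two animals/sex per dose, n = 8. Oral gavage by feeding tube of a solution in 0.9% saline (0.5 mL/kg), then water flush. Blood was drawn at various time points from the femoral or saphenous vein into citrate for ex vivo ADP (100 μM)-induced aggregation.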

Rhesus monkey [4] = assay: Inhibition of ex vivo aggregation over 12 hr after oral dose of 0.3 mg/kg to rhesus monkey; format: functional, Cercopithecidae; settings: Macaca mulatta; summary of the method: as §1
Canis familiaris [5] = assay: Inhibition of ex vivo platelet aggregation after intravenous administration of bolus dose of 0.025 mg/kg to dog; format: functional; settings: Canis lupus familiaris
Summary of the method: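 Dogs given an iv bolus. Ex vivo ADP (100 μM)-induced platelet aggregation measured in samples taken over 5 h.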

[6] = target: T1, Integrin alpha-IIb/beta-3
[7] = target: T1, Integrin alpha-IIb/beta-3; remark: listed apart in the source

T1 sequence (P05106 27-788 limits assumed): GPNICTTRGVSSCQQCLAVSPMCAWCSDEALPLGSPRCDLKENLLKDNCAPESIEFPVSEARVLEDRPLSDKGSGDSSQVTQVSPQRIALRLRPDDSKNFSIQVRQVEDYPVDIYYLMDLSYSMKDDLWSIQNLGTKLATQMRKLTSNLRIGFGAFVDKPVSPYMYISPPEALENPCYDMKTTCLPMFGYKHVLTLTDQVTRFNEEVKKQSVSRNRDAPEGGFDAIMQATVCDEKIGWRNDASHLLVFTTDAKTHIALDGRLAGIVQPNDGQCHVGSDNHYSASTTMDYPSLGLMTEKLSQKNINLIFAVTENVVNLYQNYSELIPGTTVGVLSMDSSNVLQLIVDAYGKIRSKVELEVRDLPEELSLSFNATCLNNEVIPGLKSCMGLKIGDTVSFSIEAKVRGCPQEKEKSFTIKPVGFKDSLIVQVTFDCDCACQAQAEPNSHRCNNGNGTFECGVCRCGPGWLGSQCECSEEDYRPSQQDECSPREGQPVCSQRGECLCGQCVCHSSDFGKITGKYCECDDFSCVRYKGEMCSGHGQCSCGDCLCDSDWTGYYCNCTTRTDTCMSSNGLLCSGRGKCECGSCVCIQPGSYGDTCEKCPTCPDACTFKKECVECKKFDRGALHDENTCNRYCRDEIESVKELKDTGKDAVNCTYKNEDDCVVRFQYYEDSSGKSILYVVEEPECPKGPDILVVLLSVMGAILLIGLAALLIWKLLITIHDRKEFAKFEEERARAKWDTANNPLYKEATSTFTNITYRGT
T1 sequence (P08514 32-887 limits assumed): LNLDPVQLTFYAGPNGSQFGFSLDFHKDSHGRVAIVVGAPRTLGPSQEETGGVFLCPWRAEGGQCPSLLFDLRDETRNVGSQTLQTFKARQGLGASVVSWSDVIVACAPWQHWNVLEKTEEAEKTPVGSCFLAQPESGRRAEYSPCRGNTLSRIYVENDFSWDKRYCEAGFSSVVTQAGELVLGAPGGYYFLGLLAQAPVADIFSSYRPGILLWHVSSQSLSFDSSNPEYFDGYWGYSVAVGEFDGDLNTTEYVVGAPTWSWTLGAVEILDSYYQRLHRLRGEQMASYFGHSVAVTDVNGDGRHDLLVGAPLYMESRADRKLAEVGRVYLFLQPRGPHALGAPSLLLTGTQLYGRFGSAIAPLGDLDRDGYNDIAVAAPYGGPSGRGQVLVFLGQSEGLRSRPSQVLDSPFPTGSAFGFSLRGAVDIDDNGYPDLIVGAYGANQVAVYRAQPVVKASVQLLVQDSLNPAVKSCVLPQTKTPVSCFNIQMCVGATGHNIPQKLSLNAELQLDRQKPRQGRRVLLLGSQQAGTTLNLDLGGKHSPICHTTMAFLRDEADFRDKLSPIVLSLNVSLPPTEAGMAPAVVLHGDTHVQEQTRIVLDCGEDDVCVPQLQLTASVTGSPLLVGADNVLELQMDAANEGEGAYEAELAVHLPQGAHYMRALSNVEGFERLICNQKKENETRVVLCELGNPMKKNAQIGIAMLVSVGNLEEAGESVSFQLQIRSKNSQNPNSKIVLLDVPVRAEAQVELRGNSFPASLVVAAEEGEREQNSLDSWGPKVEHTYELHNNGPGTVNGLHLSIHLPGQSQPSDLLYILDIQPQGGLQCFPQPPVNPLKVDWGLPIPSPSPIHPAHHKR
T1 sequence (P08514 891-1039 limits assumed): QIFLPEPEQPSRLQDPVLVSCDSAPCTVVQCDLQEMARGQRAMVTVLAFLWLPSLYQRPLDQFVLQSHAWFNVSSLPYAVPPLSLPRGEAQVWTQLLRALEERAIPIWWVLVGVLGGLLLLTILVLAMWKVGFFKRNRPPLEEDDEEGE

Work on `N=C(N)c1ccc(C2=NOC(CC(=O)NCCC(=O)O)C2)cc1` (configuration not stated) yielded an IC50 [1] of 240 nM.

For `CCCCOC(=O)N[C@@H](CNC(=O)CC1CC(c2ccc(C(=N)N)cc2)=NO1)C(=O)OC.Cl` (some centres not stated), the Inhibition (Canis familiaris [2]) was greater than 60%, the inhibition in vivo at 0.3 mg/kg (Rhesus monkey [3]) was 90% and the inhibition in vivo at 0.3 mg/kg (Rhesus monkey [4]) was 60%.

Work on `CCCCOC(=O)N[C@@H](CNC(=O)C[C@H]1CC(c2ccc(C(=N)N)cc2)=NO1)C(=O)O` yielded an inhibition in vivo at 0.025 mg/kg (Canis familiaris [5]) of 90%, an IC50 [6] of 0.25 nM and an IC50 [7] of 11 nM.
